According to ChEMBL document CHEMBL1268841, “Synthesis and antifungal activity of benzofuran-5-ols” (2010):
≈ marks a conversion by molar mass, not a printed value.

Assays:
Assay type in all cases: functional
Candida albicans = test: Antifungal activity against Candida albicans KCCM 50235 after 1 day; details: KCCM 50235, 24 h
In short: (§1)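 MIC found by twofold broth dilution in modified Sabouraud dextrose broth. Approximately 1 × 10⁵ cells/mL inoculated. Final agent concentrations ranged from 0.2 to 50.0, compared against fluconazole and 5-fluorocytosine. Read after 1 day at 37 °C.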

Candida tropicalis = test: Antifungal activity against Candida tropicalis KCCM 50662 after 1 day; details: KCCM 50662, 24 h; in short: as §1
Pichia kudriavzevii = test: Antifungal activity against Candida krusei KCCM 11655 after 1 day; details: KCCM 11655, 24 h; in short: as §1
Cryptococcus neoformans = test: Antifungal activity against Cryptococcus neoformans KCCM 50564 after 1 day; details: KCCM 50564, 24 h; in short: as §1
Aspergillus niger = test: Antifungal activity against Aspergillus niger KCTC 1231 after 2 days; details: KCTC 1231, 48 h
In short: (§2)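 Twofold broth dilution in modified Sabouraud dextrose broth. Inoculum about 1 × 10⁵ cells/mL. Agents tested at final concentrations of 0.2 to 50.0, with fluconazole and 5-fluorocytosine as standards.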

Aspergillus flavus = test: Antifungal activity against Aspergillus flavus KCCM 11899 after 2 days; details: KCCM 11899, 48 h; in short: as §2

Nc1nc(=O)[nH]cc1F [FLUCYTOSINE]
MIC (Candida albicans): 6.3 µg/mL (≈ 48.8 µM)
MIC (Candida tropicalis): 6.3 µg/mL (≈ 48.8 µM)
MIC (Pichia kudriavzevii): 12.5 µg/mL (≈ 96.8 µM)
MIC (Cryptococcus neoformans): 12.5 µg/mL (≈ 96.8 µM)
MIC (Aspergillus niger): 12.5 µg/mL (≈ 96.8 µM)
MIC (Aspergillus flavus): 6.3 µg/mL (≈ 48.8 µM)

COC(=O)c1c(N)oc2ccc(O)cc12
MIC (Candida albicans): 1.6 µg/mL (≈ 7.72 µM)
MIC (Candida tropicalis): 3.2 µg/mL (≈ 15.4 µM)
MIC (Pichia kudriavzevii): 6.3 µg/mL (≈ 30.4 µM)
MIC (Cryptococcus neoformans): 12.5 µg/mL (≈ 60.3 µM)
MIC (Aspergillus niger): 3.2 µg/mL (≈ 15.4 µM)
MIC (Aspergillus flavus): 12.5 µg/mL (≈ 60.3 µM)

OC(Cn1cncn1)(Cn1cncn1)c1ccc(F)cc1F [FLUCONAZOLE]
MIC (Candida albicans): 50 µg/mL (≈ 163 µM)
MIC (Candida tropicalis): 6.3 µg/mL (≈ 20.6 µM)
MIC (Pichia kudriavzevii): 12.5 µg/mL (≈ 40.8 µM)
MIC (Cryptococcus neoformans): 6.3 µg/mL (≈ 20.6 µM)
MIC (Aspergillus niger): 12.5 µg/mL (≈ 40.8 µM)
MIC (Aspergillus flavus): 25 µg/mL (≈ 81.6 µM)

COC(=O)c1c(N)oc2c(C)c(C)c(O)c(Sc3cccc(F)c3)c12
MIC (Candida albicans): > 50 µg/mL
MIC (Candida tropicalis): 50 µg/mL (≈ 138 µM)
MIC (Pichia kudriavzevii): 25 µg/mL (≈ 69.2 µM)
MIC (Cryptococcus neoformans): 6.3 µg/mL (≈ 17.4 µM)
MIC (Aspergillus niger): 1.6 µg/mL (≈ 4.43 µM)
MIC (Aspergillus flavus): 3.2 µg/mL (≈ 8.85 µM)

Cc1cc2oc(N)c(C#N)c2cc1O
MIC (Candida albicans): 50 µg/mL (≈ 266 µM)
MIC (Candida tropicalis): > 50 µg/mL
MIC (Pichia kudriavzevii): 0.8 µg/mL (≈ 4.25 µM)
MIC (Cryptococcus neoformans): 3.2 µg/mL (≈ 17 µM)
MIC (Aspergillus niger): > 50 µg/mL
MIC (Aspergillus flavus): 12.5 µg/mL (≈ 66.4 µM)

COC(=O)C(C#N)C1=C(Cl)C(=O)C(C)=C(C)C1=O (stereo not drawn)
MIC (Candida albicans): 50 µg/mL (≈ 187 µM)
MIC (Candida tropicalis): 50 µg/mL (≈ 187 µM)
MIC (Pichia kudriavzevii): 25 µg/mL (≈ 93.4 µM)
MIC (Cryptococcus neoformans): 6.3 µg/mL (≈ 23.5 µM)
MIC (Aspergillus niger): 25 µg/mL (≈ 93.4 µM)
MIC (Aspergillus flavus): 12.5 µg/mL (≈ 46.7 µM)

COC(=O)c1c(N)oc2c(C)c(C)c(O)c(Sc3ccc(C)cc3)c12
MIC (Candida albicans): 25 µg/mL (≈ 69.9 µM)
MIC (Candida tropicalis): 25 µg/mL (≈ 69.9 µM)
MIC (Pichia kudriavzevii): 3.2 µg/mL (≈ 8.95 µM)
MIC (Cryptococcus neoformans): 6.3 µg/mL (≈ 17.6 µM)
MIC (Aspergillus niger): 25 µg/mL (≈ 69.9 µM)
MIC (Aspergillus flavus): 25 µg/mL (≈ 69.9 µM)

COC(=O)c1c(N)oc2c(C)c(C)c(O)cc12
MIC (Candida albicans): 50 µg/mL (≈ 213 µM)
MIC (Candida tropicalis): 50 µg/mL (≈ 213 µM)
MIC (Pichia kudriavzevii): 25 µg/mL (≈ 106 µM)
MIC (Cryptococcus neoformans): 25 µg/mL (≈ 106 µM)
MIC (Aspergillus niger): 6.3 µg/mL (≈ 26.8 µM)
MIC (Aspergillus flavus): 25 µg/mL (≈ 106 µM)

COC(=O)c1c(N)oc2cc(Cl)c(O)cc12
MIC (Candida albicans): 25 µg/mL (≈ 103 µM)
MIC (Candida tropicalis): 12.5 µg/mL (≈ 51.7 µM)
MIC (Pichia kudriavzevii): 25 µg/mL (≈ 103 µM)
MIC (Cryptococcus neoformans): 12.5 µg/mL (≈ 51.7 µM)
MIC (Aspergillus niger): 6.3 µg/mL (≈ 26.1 µM)
MIC (Aspergillus flavus): 6.3 µg/mL (≈ 26.1 µM)

CCOC(=O)c1c(N)oc2cc(Cl)c(O)cc12
MIC (Candida albicans): 12.5 µg/mL (≈ 48.9 µM)
MIC (Candida tropicalis): 12.5 µg/mL (≈ 48.9 µM)
MIC (Pichia kudriavzevii): 25 µg/mL (≈ 97.8 µM)
MIC (Cryptococcus neoformans): 50 µg/mL (≈ 196 µM)
MIC (Aspergillus niger): 25 µg/mL (≈ 97.8 µM)
MIC (Aspergillus flavus): 12.5 µg/mL (≈ 48.9 µM)

N#Cc1c(N)oc2ccc(O)cc12
MIC (Candida albicans): 12.5 µg/mL (≈ 71.8 µM)
MIC (Candida tropicalis): 6.3 µg/mL (≈ 36.2 µM)
MIC (Pichia kudriavzevii): 25 µg/mL (≈ 144 µM)
MIC (Cryptococcus neoformans): 12.5 µg/mL (≈ 71.8 µM)
MIC (Aspergillus niger): 6.3 µg/mL (≈ 36.2 µM)
MIC (Aspergillus flavus): 12.5 µg/mL (≈ 71.8 µM)

COC(=O)c1c(N)oc2cc(C)c(O)cc12
MIC (Candida albicans): 25 µg/mL (≈ 113 µM)
MIC (Candida tropicalis): 25 µg/mL (≈ 113 µM)
MIC (Pichia kudriavzevii): 3.2 µg/mL (≈ 14.5 µM)
MIC (Cryptococcus neoformans): 12.5 µg/mL (≈ 56.5 µM)
MIC (Aspergillus niger): 12.5 µg/mL (≈ 56.5 µM)
MIC (Aspergillus flavus): 25 µg/mL (≈ 113 µM)

Cc1c(O)ccc(O)c1C
MIC (Candida albicans): 50 µg/mL (≈ 362 µM)
MIC (Candida tropicalis): > 50 µg/mL
MIC (Pichia kudriavzevii): 25 µg/mL (≈ 181 µM)
MIC (Cryptococcus neoformans): 12.5 µg/mL (≈ 90.5 µM)
MIC (Aspergillus niger): 50 µg/mL (≈ 362 µM)
MIC (Aspergillus flavus): 12.5 µg/mL (≈ 90.5 µM)

COC(=O)c1c(N)oc2c(C)c(C)c(O)c(Sc3ccc(C)c(C)c3)c12
MIC (Candida albicans): 25 µg/mL (≈ 67.3 µM)
MIC (Candida tropicalis): 25 µg/mL (≈ 67.3 µM)
MIC (Pichia kudriavzevii): 3.2 µg/mL (≈ 8.61 µM)
MIC (Cryptococcus neoformans): 1.6 µg/mL (≈ 4.31 µM)
MIC (Aspergillus niger): 12.5 µg/mL (≈ 33.7 µM)
MIC (Aspergillus flavus): 3.2 µg/mL (≈ 8.61 µM)

COC(=O)c1c(N)oc2c(C)c(C)c(O)c(Sc3ccccc3)c12
MIC (Candida albicans): 25 µg/mL (≈ 72.8 µM)
MIC (Candida tropicalis): 25 µg/mL (≈ 72.8 µM)
MIC (Pichia kudriavzevii): 6.3 µg/mL (≈ 18.3 µM)
MIC (Cryptococcus neoformans): 1.6 µg/mL (≈ 4.66 µM)
MIC (Aspergillus niger): 12.5 µg/mL (≈ 36.4 µM)
MIC (Aspergillus flavus): 25 µg/mL (≈ 72.8 µM)

CCOC(=O)c1c(N)oc2c(C)cc(O)c(C)c12
MIC (Candida albicans): 6.3 µg/mL (≈ 25.3 µM)
MIC (Candida tropicalis): 6.3 µg/mL (≈ 25.3 µM)
MIC (Pichia kudriavzevii): 3.2 µg/mL (≈ 12.8 µM)
MIC (Cryptococcus neoformans): 12.5 µg/mL (≈ 50.1 µM)
MIC (Aspergillus niger): 12.5 µg/mL (≈ 50.1 µM)
MIC (Aspergillus flavus): 12.5 µg/mL (≈ 50.1 µM)

CCOC(=O)c1c(N)oc2ccc(O)cc12
MIC (Candida albicans): 1.6 µg/mL (≈ 7.23 µM)
MIC (Candida tropicalis): 3.2 µg/mL (≈ 14.5 µM)
MIC (Pichia kudriavzevii): 12.5 µg/mL (≈ 56.5 µM)
MIC (Cryptococcus neoformans): 12.5 µg/mL (≈ 56.5 µM)
MIC (Aspergillus niger): 3.2 µg/mL (≈ 14.5 µM)
MIC (Aspergillus flavus): 6.3 µg/mL (≈ 28.5 µM)

COC(=O)c1c(N)oc2c(C)c(C)c(O)c(Sc3cccc(C)c3)c12
MIC (Candida albicans): > 50 µg/mL
MIC (Candida tropicalis): > 50 µg/mL
MIC (Pichia kudriavzevii): > 50 µg/mL
MIC (Cryptococcus neoformans): 1.6 µg/mL (≈ 4.48 µM)
MIC (Aspergillus niger): > 50 µg/mL
MIC (Aspergillus flavus): > 50 µg/mL
